# Laboratory results as given in publication PMC9893515 (Bioorganic chemistry, 2021).
# Target: T1, recombinant human TDP2 (Homo sapiens, UniProt O95551)
# T1 sequence (O95551 1-362): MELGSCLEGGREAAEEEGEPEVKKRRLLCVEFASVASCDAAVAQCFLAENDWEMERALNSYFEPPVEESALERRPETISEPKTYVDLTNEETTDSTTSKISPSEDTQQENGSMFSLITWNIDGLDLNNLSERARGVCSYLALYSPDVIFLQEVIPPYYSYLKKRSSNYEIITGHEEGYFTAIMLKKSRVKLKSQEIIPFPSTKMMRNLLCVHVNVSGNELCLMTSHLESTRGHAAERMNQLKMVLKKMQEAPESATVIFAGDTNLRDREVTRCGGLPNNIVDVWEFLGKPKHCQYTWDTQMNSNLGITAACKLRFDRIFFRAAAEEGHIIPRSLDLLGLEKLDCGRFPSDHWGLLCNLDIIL
# Assay: Recombinant TDP2 assay
# Format: biochemical
# In short: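 Human recombinant TDP2 (25 pM) with 1 nM 18-mer 5'-phosphotyrosyl ssDNA, 3'-α32P-cordycepin-labelled. Reaction ran 15 min at room temperature in Tris-HCl pH 7.5, KCl, MgCl2, EDTA, DTT, BSA and Tween 20. Stopped with formamide loading buffer, then 16% denaturing PAGE and phosphorimaging densitometry of product. […] IC50 is 50% enzyme inhibition.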
row,IC50,SMILES
1,3.1 ± 0.43 µM,"CC(C)(C)OC(=O)c1noc2c1C(=O)c1ncccc1C2=O [Compound 54, Tert-butyl 4,9-dioxo-4,9-dihydroisoxazolo[5,4-g]quinoline-3-carboxylate]"
2,> 111 µM,"CCOC(=O)c1c(C)oc2c1C(=O)c1nc(-c3ccc(OC)cc3)ccc1C2=O [Compound 27, Ethyl6-(4-methoxyphenyl)-2-methyl-4,9-dioxo-4,9-dihydrofuro[2,3-g]quinoline-3-carboxylate]"
3,31 ± 4.2 µM,"CCOC(=O)c1c(CN2CCN(C(C)=O)CC2)oc2c1C(=O)c1ncccc1C2=O [Compound 45, Ethyl 2-((4-acetylpiperazin-1-yl)methyl)-4,9-dioxo-4,9-dihydrofuro[2,3-g]qui noline-3-carboxylate]"
4,25 ± 7.7 µM,"CCOC(=O)c1c(C(C)C)oc2c1C(=O)c1ncccc1C2=O [Compound 39, Ethyl 2-isopropyl-4,9-dioxo-4,9-dihydrofuro[2,3-g]quinoline-3-carboxylate]"
5,0.99 ± 0.13 µM,"CS(=O)(=O)c1ccc(OCc2noc3c2C(=O)c2cccnc2C3=O)cc1 [Compound 67, 3-((4-(Methylsulfonyl)phenoxy)methyl)isoxazolo[4,5-g]quinoline-4,9-dione]"
6,28 ± 1.3 µM,"CCOC(=O)c1c(C)oc2c1C(=O)c1nccc(CC)c1C2=O [Compound 36, Ethyl-8-ethyl-2-methyl-4,9-dioxo-4,9-dihydrofuro[2,3-g]quinoline-3-carboxylate]"
7,3.3 ± 0.65 µM,"CC(C)(C)OC(=O)c1noc2c1C(=O)c1cccnc1C2=O [Compound 55, Tert-butyl 4,9-dioxo-4,9-dihydroisoxazolo[4,5-g]quinoline-3-carboxylate]"
8,11 ± 3.8 µM,"O=C(OCCc1ccc([N+](=O)[O-])cc1)c1noc2c1C(=O)c1cccnc1C2=O [Compound 62, 4-Nitrophenethyl 4,9-dioxo-4,9-dihydroisoxazolo[4,5-g]quinoline-3-carboxylate]"
9,0.74 ± 0.25 µM,"N#Cc1ccc(OCc2noc3c2C(=O)c2cccnc2C3=O)cc1 [Compound 68, 4-((4,9-Dioxo-4,9-dihydroisoxazolo[4,5-g]quinolin-3-yl)methoxy)benzonitrile]"
10,9.9 ± 2.2 µM,"O=C(OCCc1ccc(Cl)cc1)c1noc2c1C(=O)c1cccnc1C2=O [Compound 57, 4-chlorophenethyl 4,9-dioxo-4,9-dihydroisoxazolo[4,5-g]quinoline-3-carboxylate]"
